Converted amounts (≈) assume the structure as drawn.
Experiments:
[1] = target: T1, Vasopressin V1a receptor (Homo sapiens, UniProt P37288); assay: Displacement of [3H]-vasopressin from human vasopressin 1a receptor expressed in HEK293 cell membranes after 1 hr by scintillation proximity assay
Method in brief: (§1)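 Radioligand competition binding; affinity reported as Ki.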
Target sequence in this assay (P37288 whole entry): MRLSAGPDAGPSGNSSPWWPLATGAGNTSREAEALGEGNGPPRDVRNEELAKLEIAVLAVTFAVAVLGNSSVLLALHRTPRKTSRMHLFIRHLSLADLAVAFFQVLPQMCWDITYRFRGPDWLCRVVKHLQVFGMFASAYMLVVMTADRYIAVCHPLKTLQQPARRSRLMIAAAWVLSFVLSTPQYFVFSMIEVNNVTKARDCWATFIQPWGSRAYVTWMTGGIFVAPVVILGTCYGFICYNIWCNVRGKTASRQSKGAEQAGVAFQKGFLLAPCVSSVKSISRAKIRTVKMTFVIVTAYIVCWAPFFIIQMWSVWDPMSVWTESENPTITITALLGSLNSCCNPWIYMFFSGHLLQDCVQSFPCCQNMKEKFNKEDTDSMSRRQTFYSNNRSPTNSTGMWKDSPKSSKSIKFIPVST

[2] = target: T1, Vasopressin V1a receptor; assay: Antagonist activity at human vasopressin 1a receptor expressed in CHO cells assessed as inhibition of vasopressin-induced calcium flux preincubated for 20 mins followed by vasopressin induction measured for 5 mins by FLIPR assay; assay type: functional, cell-based
Method in brief: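 Functional antagonist calcium-flux read-out; value reported as apparent affinity (Kb).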
Target sequence in this assay (P37288 whole entry, looked up): as the sequence (P37288 whole entry) above

[3] = target: Vasopressin V1a receptor (Mus musculus, UniProt Q62463); assay: Displacement of [3H]-vasopressin from mouse vasopressin 1a receptor expressed in HEK293 cell membranes after 1 hr by scintillation proximity assay; method in brief: as §1
Sequence of Vasopressin V1a receptor (Mus musculus, UniProt Q62463) (Q62463 whole entry): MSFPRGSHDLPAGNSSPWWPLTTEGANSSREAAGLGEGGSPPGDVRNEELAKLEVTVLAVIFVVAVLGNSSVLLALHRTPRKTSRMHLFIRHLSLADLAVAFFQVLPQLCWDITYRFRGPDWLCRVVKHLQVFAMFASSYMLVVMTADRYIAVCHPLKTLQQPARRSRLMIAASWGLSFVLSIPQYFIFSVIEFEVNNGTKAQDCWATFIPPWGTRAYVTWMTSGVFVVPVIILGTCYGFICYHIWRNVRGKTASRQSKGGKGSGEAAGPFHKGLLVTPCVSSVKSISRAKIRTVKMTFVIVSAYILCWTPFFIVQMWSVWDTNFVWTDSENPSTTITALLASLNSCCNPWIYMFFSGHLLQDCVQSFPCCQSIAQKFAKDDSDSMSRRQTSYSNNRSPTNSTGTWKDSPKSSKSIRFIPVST

[4] = Ratio of drug level in brain to plasma in mouse at 10 mg/kg, po; assay type: ADME, organism-based; set-up: dose 10 mg/kg, route oral; conditions: read-out: BPR
[5] = Activity at human P-gp assessed as drug transport; assay type: ADME
[6] = Clearance in mouse at 2 mg/kg, iv; assay type: ADME, organism-based; set-up: dose 2 mg/kg, route intravenous; conditions: in vivo
[7] = species on record: Homo sapiens; assay: Selectivity ratio of Ki for human vasopressin V2 receptor to Ki for human vasopressin 1a receptor
Method in brief: (§2)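 Ratio of the Ki at hV2 or hOTR to the hV1a Ki. Each Ki came from a radioligand competition binding assay.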

[8] = species on record: Homo sapiens; assay: Selectivity ratio of Ki for human oxytocin receptor to Ki for human vasopressin 1a receptor; method in brief: as §2
[9] = Solubility of the compound in phosphate buffer at pH 6.5 incubated for 1 hr with stirring followed by 2 hrs of shaking by Lysa assay; assay type: physicochemical
[10] = Volume of distribution at steady state in mouse at 2 mg/kg, iv; assay type: ADME, organism-based; set-up: dose 2 mg/kg, route intravenous; conditions: in vivo, read-out: Vdss
[11] = target: T2, Oxytocin receptor (Homo sapiens, UniProt P30559); assay: Displacement of [3H]-oxytocin from human oxytocin receptor expressed in HEK cell membranes after 1 hr by scintillation proximity assay; set-up: species or system HEK293
T2 sequence (P30559 whole entry): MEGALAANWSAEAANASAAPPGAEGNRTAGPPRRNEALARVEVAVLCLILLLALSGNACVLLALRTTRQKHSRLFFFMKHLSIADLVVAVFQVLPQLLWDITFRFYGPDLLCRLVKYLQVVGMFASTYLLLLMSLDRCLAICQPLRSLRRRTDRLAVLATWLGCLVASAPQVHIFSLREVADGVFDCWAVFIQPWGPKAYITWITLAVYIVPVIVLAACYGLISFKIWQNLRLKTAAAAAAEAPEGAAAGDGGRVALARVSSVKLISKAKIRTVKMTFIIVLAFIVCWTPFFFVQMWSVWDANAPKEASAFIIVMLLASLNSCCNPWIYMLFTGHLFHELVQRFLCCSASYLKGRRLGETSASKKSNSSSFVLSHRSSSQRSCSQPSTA

[12] = Octanol-buffer partition co-efficient, log D of the compound after 24 hrs by high-throughput shake-flask method; assay type: physicochemical
[13] = target: Vasopressin V2 receptor (Homo sapiens, UniProt P30518); assay: Displacement of [3H]-vasopressin from human vasopressin V2 receptor expressed in HEK293 cell membranes after 1 hr by scintillation proximity assay
Sequence of Vasopressin V2 receptor (P30518 whole entry): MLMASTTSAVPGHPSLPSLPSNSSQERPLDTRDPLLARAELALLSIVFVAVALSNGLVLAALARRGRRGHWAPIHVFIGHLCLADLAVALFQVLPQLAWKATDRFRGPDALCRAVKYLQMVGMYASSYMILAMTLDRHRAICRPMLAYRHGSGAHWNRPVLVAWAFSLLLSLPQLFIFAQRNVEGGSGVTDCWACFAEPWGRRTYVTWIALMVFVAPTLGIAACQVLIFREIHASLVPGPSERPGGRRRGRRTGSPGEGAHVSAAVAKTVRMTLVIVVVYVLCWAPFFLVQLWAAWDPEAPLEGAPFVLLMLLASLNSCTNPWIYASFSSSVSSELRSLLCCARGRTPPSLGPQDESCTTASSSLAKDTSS

[14] = target: T3, Vasopressin V1b receptor (Homo sapiens, UniProt P47901); assay: Displacement of [3H]-vasopressin from human vasopressin 1b receptor after 1 hr by scintillation proximity assay
T3 sequence (P47901 whole entry): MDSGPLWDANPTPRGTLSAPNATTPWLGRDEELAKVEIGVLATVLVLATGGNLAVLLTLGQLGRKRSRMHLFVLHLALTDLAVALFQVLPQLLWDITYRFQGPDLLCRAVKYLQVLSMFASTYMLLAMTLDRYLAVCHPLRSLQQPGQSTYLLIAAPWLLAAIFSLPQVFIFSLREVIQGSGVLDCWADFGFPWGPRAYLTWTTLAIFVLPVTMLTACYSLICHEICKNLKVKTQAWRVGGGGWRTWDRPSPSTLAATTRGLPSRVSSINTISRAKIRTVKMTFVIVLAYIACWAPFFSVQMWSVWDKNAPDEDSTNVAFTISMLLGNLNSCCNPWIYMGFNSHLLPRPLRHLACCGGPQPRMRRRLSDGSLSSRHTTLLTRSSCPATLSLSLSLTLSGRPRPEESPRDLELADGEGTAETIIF

[15] = tested on: Mus musculus; assay: Inhibition of arginine vasopressin-induced scratching in ip dosed NMRI mouse administered 30 mins prior to arginine vasopressin challenge measured for 5 mins; assay type: functional, organism-based
Method in brief: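 Mice received the compound i.p. at 0.3, 1, 3, 10 or 30 mg/kg or vehicle before centrally given AVP. AVP-induced scratching was scored and expressed as % of maximal response.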

[16] = tested on: Mus musculus; assay: Inhibition of arginine vasopressin-induced scratching in icv dosed NMRI mouse administered 5 mins prior to arginine vasopressin challenge measured for 5 mins; assay type: functional, organism-based
Method in brief: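 Mice received the compound i.c.v. at three doses or vehicle before centrally given AVP. AVP-induced scratching was scored and expressed as % of maximal response.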

| Structure (SMILES) | Ki ([1]; read-out: Ki) [nM] | Kb [2] [nM] | Ki ([3]; read-out: Ki) [nM] | solubility at 3 h [9] [µg/mL] | further results |
| --- | --- | --- | --- | --- | --- |
| Cc1c(C(=O)N2CCC(O)(Cc3ccccc3)CC2)c2ccccc2n1Cc1ccccc1 | 295 | – | – | – | – |
| O=C(c1c[nH]c2cc(Cl)ccc12)N1CCC2(CC1)CNc1ccccc12 | – | 20 | 5890 | – | – |
| O=C1Nc2ccccc2C2(CCN(C(=O)c3c[nH]c4cc(Cl)ccc34)CC2)O1 | – | 38 | – | – | Ki ([3]; hek293): Not Active |
| CN1CCC(n2cc(C(=O)N3CCC4(CC3)OCc3ccccc34)c3ccc(Cl)cc32)CC1 | 4 | 3.3 | 11 | 12 (≈ 25.9 µM) | Kp [4]: 1; Activity [5]: Not Active; clearance [6]: 52 mL/min/kg; Ratio Ki [7]: > 6750; Ratio Ki [8]: 1200; Vd [10]: 7.2 L/kg |
| O=C(c1c[nH]c2cc(Cl)ccc12)N1CCC2(CC1)c1ccccc1CS2(=O)=O | 24 | 11 | 5890 | – | – |
| O=C(c1c[nH]c2cc(Cl)ccc12)N1CCN(c2ccccc2Cl)CC1 | 118 | 193 | 1970 | – | – |
| O=C(c1c[nH]c2cc(Cl)ccc12)N1CCC2(CC1)OCc1ccccc12 | 4 | 2.9 | 1010 | 4 (≈ 10.9 µM) | Activity [5]: Not Active; Ki ([11]; read-out: Ki): 7.52 µM; Ratio Ki [7]: > 6750; Ratio Ki [8]: 1880; logD at 24 h [12]: 3.7; Ki [13]: > 27 µM |
| CCOc1ccc2ccccc2c1C(=O)N1CCC(O)(Cc2ccccc2)CC1 | 2830 | – | – | – | Ki ([14]; read-out: Ki): 12 µM |
| CCOc1ccc2ccccc2c1C(=O)N1CCC2(CC1)OCc1ccccc12 | 81 | – | – | – | Ki [14]: Not Active |
| Cc1c(C(=O)N2CCC(O)(Cc3ccccc3)CC2)c2ccccc2n1C(=O)c1ccccc1 | 3900 | – | – | – | – |
| CN(C)C(=O)Cn1cc(C(=O)N2CCC3(CC2)OCc2ccccc23)c2ccc(Cl)cc21 | – | 0.1 | 14 | 56 (≈ 124 µM) | Kp [4]: 0.05; Activity [5]: Active; clearance [6]: 40 mL/min/kg; Vd [10]: 1.2 L/kg |
| O=C(c1c[nH]c2ccccc12)N1CCC2(CC1)OCc1ccccc12 | 32 | – | 6620 | 17 (≈ 51.1 µM) | logD at 24 h [12]: > 3 |
| O=C(c1cccc2ccccc12)N1CCC(O)(Cc2ccccc2)CC1 | 6620 | – | – | – | – |
| CN(C)CCNC(=O)Cn1cc(C(=O)N2CCC3(CC2)OCc2ccccc23)c2ccc(Cl)cc21 | 2 | 0.7 | 177 | > 650 | Kp [4]: 0.1; inhibition [15]: Dose-dependent effect; Activity [5]: Active; clearance [6]: 14 mL/min/kg; Ratio Ki [7]: 11800; Ratio Ki [8]: 5690; Vd [10]: 4.9 L/kg |
| Cc1c(C(=O)N2CCC3(CC2)OCc2ccccc23)c2ccccc2n1Cc1ccccc1 | 2 | 3.6 | 210 | < 1 | Ki ([11]; hek293): Not Active; logD at 24 h [12]: > 3; Ki [13]: 9.31 µM |
| O=C(c1cn(C[C@@H]2CCCN2)c2cc(Cl)ccc12)N1CCC2(CC1)OCc1ccccc12 | 1.4 | 1.4 | 125 | 108 (≈ 240 µM) | Kp [4]: 0.05; Activity [5]: Active; clearance [6]: 32 mL/min/kg; Ratio Ki [7]: > 19300; Ratio Ki [8]: 1510; Vd [10]: 6.8 L/kg |
| O=C(c1c[nH]c2cc(Cl)ccc12)N1CCC2(CC1)OCc1cccnc12 | 5 | 1.8 | 1020 | – | – |
| COc1ccccc1C(=O)N1CCC(O)(Cc2ccccc2)CC1 | – | – | – | – | Ki ([1]; hek293): Not Active |
| CN(C)CCn1cc(C(=O)N2CCC3(CC2)OCc2ccccc23)c2ccc(Cl)cc21 [RO-5028442] | – | 2.6 | 39 | 205 (≈ 468 µM) | Kp [4]: 1.4; Activity [5]: Not Active; clearance [6]: 91 mL/min/kg; Ratio Ki [7]: > 30000; Ratio Ki [8]: 9890; Vd [10]: 5.8 L/kg |
| O=C1OC2(CCN(C(=O)c3c[nH]c4cc(Cl)ccc34)CC2)c2ccccc21 | 5 | 5 | – | – | Ki ([3]; hek293): Not Active |
| O=C(c1c[nH]c2cc(Cl)ccc12)N1CCC2(CC1)OCc1ncccc12 | 39 | 7.8 | 4820 | – | – |
| O=C(c1c[nH]c2cc(Cl)ccc12)N1CCC2(CC1)OCc1ccncc12 | 9 | 4.2 | 2980 | – | – |
| O=C(c1c[nH]c2cc(Cl)ccc12)N1CCC2(CC1)COc1ccccc12 | 16 | 72 | – | – | Ki ([3]; hek293): Not Active |
| O=C(c1c[nH]c2cc(Cl)ccc12)N1CCC(c2ccccc2)CC1 | 23 | 43 | 1490 | – | – |
| CN1CCC[C@H]1Cn1cc(C(=O)N2CCC3(CC2)OCc2ccccc23)c2ccc(Cl)cc21 | 1 | 0.5 | 13 | 140 (≈ 302 µM) | Kp [4]: 2; Activity [5]: Not Active; clearance [6]: 67 mL/min/kg; Ratio Ki [7]: 6070; Ratio Ki [8]: 1980; Vd [10]: 2.6 L/kg |
| CN1CCN(C(=O)Cn2cc(C(=O)N3CCC4(CC3)OCc3ccccc34)c3ccc(Cl)cc32)CC1 | 1 | 0.2 | 41 | 193 (≈ 381 µM) | Kp [4]: 0.07; clearance [6]: 39 mL/min/kg; Ratio Ki [7]: > 60000; Ratio Ki [8]: 9160; inhibition [16]: Dose-dependent effect; Vd [10]: 1.5 L/kg |
| O=C(c1c[nH]c2cc(Cl)ccc12)N1CCC(n2c(=O)[nH]c3ccccc32)CC1 | 8 | 14 | 2390 | – | – |
| Cc1c(C(=O)N2CCC(O)(Cc3ccccc3)CC2)c2ccccc2n1S(=O)(=O)c1ccccc1 | 4990 | – | – | – | – |

From ChEMBL document CHEMBL3414481, “Discovery of highly selective brain-penetrant vasopressin 1a antagonists for the potential treatment of autism via a chemogenomic and scaffold hopping approach” (J Med Chem, 2015)
